These results are taken from PubChem BioAssay AID588743 (Vanderbilt Specialized Chemistry Center, 2011).

Calls of active or inactive are those of the source.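 Rule for the calls: active = a dose-dependent boost of the low-dose acetylcholine calcium response, with potency and top response fitted; inactive = the rest.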

What is called EC50 is the midpoint of the concentration-response curve.

Sequence of Muscarinic acetylcholine receptor M4 (Homo sapiens) (P08173 whole entry, looked up): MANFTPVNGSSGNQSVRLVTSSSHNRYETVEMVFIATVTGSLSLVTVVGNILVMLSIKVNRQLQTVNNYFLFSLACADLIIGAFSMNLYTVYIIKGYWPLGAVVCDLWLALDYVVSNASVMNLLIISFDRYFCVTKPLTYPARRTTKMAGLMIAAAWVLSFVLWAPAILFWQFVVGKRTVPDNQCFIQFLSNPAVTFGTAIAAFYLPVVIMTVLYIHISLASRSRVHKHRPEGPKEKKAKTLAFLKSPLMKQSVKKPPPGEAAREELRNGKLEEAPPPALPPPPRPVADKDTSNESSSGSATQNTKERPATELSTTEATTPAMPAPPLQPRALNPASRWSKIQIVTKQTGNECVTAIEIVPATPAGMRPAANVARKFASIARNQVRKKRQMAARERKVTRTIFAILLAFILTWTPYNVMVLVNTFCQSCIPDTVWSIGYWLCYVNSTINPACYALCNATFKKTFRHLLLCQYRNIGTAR

The first assay addresses Muscarinic acetylcholine receptor M4 (Homo sapiens) (UniProt P08173). The experiment in a line: M4 positive allosteric modulators, potency, SAR follow-up, CHO hM4/Gqi5 cells, calcium mobilization (AID 588743). To be noted: PAM with EC20 ACh. An outline of the steps: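 Material – CHO cells stably co-expressing human M4 receptor and chimeric Gqi5 · Schedule – 144 s compound preincubation, 37 °C · Measured by – calcium mobilization fluorescence, cells loaded with 2.3 µM Fluo-4 AM · Measure – EC50 by four-parameter logistic fit, signal as percent ACh maximum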
(In general: A change in cytosolic calcium serves as a functional read-out for many receptors and channels.)
On to `Cc1nc2sc(C(=O)NC(C)c3cccnc3)c(N)c2c(C)c1Cl` (configuration not stated), for which the concentration giving a half-maximal response (EC50) is 601 nM.

Take `Cc1nc2sc(C(=O)NCc3ccccc3Cl)c(N)c2c(C)c1Cl`: the EC50 is 154 nM.

With `Cc1nc2sc(C(=O)NCCc3ccccn3)c(N)c2c(C)c1Cl`, the EC50 is 686 nM.

As for `Cc1nc2sc(C(=O)NCc3ccncn3)c(N)c2c(C)c1Cl`, the EC50 is 173 nM.

For `COc1ccc(CNC(=O)c2sc3nc(C)c(Cl)c(C)c3c2N)cc1`, the EC50 is 89.1 nM.

For `Cc1nc2sc(C(=O)NCc3cccnc3)c(N)c2c(C)c1Cl`, the EC50 was 328 nM.

Take `Cc1nc2sc(C(=O)NCc3nccs3)c(N)c2c(C)c1Cl`: the EC50 was 174 nM.

Regarding `Cc1nc2sc(C(=O)NCc3ccc4c(c3)OCO4)c(N)c2c(C)c1Cl`, the EC50 is 170 nM.

In the case of `Cc1nc2sc(C(=O)NCc3ccnnc3)c(N)c2c(C)c1Cl`, the concentration giving a half-maximal response (EC50) is 222 nM.

For `Cc1nc2sc(C(=O)NCCC3CCCN3C)c(N)c2c(C)c1Cl` (configuration not stated), the EC50 is 596 nM.

`Cc1nc2sc(C(=O)NCc3cccc(F)c3F)c(N)c2c(C)c1Cl`: the EC50 was 120 nM.

On to `Cc1nc2sc(C(=O)NCc3ccncc3)c(N)c2c(C)c1Cl`, for which the EC50 is 37.2 nM.

For the molecule `Cc1nc2sc(C(=O)NC(C)c3ccncc3)c(N)c2c(C)c1Cl` (configuration not stated), the EC50 was 600 nM.

With `Cc1nc2sc(C(=O)NC(C)(C)C)c(N)c2c(C)c1Cl`, the EC50 was 372 nM.

Consider `Cc1nc2sc(C(=O)NCc3cnccn3)c(N)c2c(C)c1Cl`, for which the half-maximal effective concentration (EC50) is 250 nM.

Turning to `Cc1nc2sc(C(=O)NC3CCOC3)c(N)c2c(C)c1Cl` (configuration not stated), the EC50 was 28.7 nM.

Turning to `COCCCNC(=O)c1sc2nc(C)c(Cl)c(C)c2c1N`, the EC50 is 425 nM.

Take `Cc1nc2sc(C(=O)NCc3ccccn3)c(N)c2c(C)c1Cl`: the EC50 is 293 nM.

With `Cc1ccc(CNC(=O)c2sc3nc(C)c(Cl)c(C)c3c2N)cc1`, the concentration giving a half-maximal response (EC50) is 132 nM.

Regarding `Cc1nc2sc(C(=O)NC3CC3)c(N)c2c(C)c1Cl`, the EC50 is 20.8 nM.

For `Cc1nc2sc(C(=O)NC3CCOCC3)c(N)c2c(C)c1Cl`, the EC50 is 220 nM.

For `Cc1cc(CNC(=O)c2sc3nc(C)c(Cl)c(C)c3c2N)ccn1`, the concentration giving a half-maximal response (EC50) was 57 nM.

Take `Cc1nc2sc(C(=O)NC3CCCCC3)c(N)c2c(C)c1Cl`: the EC50 was 188 nM.

`Cc1nc2sc(C(=O)NC3COC3)c(N)c2c(C)c1Cl`: the EC50 is 906 nM.

For the molecule `Cc1nc2sc(C(=O)NCC3CCCCC3)c(N)c2c(C)c1Cl`, the EC50 is 1090 nM.

Take `Cc1nc2sc(C(=O)NCc3ncccn3)c(N)c2c(C)c1Cl`: the EC50 is 1070 nM.

With `Cc1nc2sc(C(=O)NCCc3ccncc3)c(N)c2c(C)c1Cl`, the EC50 was 211 nM.

Take `Cc1nc2sc(C(=O)NCc3ccc(C(F)(F)F)cc3)c(N)c2c(C)c1Cl`: the EC50 is 1140 nM.

Regarding `Cc1nc2sc(C(=O)NC(C)c3ccccn3)c(N)c2c(C)c1Cl` (configuration not stated), the EC50 is 1410 nM.

Consider `Cc1nc2sc(C(=O)NCc3ccccc3)c(N)c2c(C)c1Cl`, for which the EC50 is 133 nM.

`Cc1nc2sc(C(=O)NC(C)C)c(N)c2c(C)c1Cl`: the EC50 was 183 nM.

The same assay, now with this note: PAM with EC20 ACh, at 30 µM (top of the series).
`Cc1nc2sc(C(=O)Nc3ccccc3N(C)C)c(N)c2c(C)c1Cl`: the “percent ACh max response” value was “inactive”.

With `Cc1nc2sc(C(=O)NCCc3cccnc3)c(N)c2c(C)c1Cl`, the “percent ACh max response” value was “inactive”.

`COc1ccc(NC(=O)c2sc3nc(C)c(Cl)c(C)c3c2N)cc1`: the percent ACh max response was 45.2.

Regarding `CCOc1ccc(NC(=O)c2sc3nc(C)c(Cl)c(C)c3c2N)cc1`, the “percent ACh max response” value is “inactive”.

Staying with this assay, now noted: PAM with EC20 ACh, at 36.9 µM (top of the series).
Take `Cc1nc2sc(C(=O)NCc3ccc(Cl)cc3)c(N)c2c(C)c1Cl`: the percent ACh max response was 32.3.

In the case of `Cc1nc2sc(C(=O)NCc3ccc(F)c(F)c3)c(N)c2c(C)c1Cl`, the percent ACh max response is 31.6.
